Structures are written as SMILES.

What all share (assay type): functional, organism-based
The subject of assay [1] is Staphylococcus aureus. In words: In vitro antibiotic activity against Staphylococcus aureus ATCC 6358P at 7.2E-8 mol dose; +/- symbol indicates slightly positive result. The procedure, abridged: (§1)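 Compounds were dissolved in ethyl alcohol at 3–5 × 10⁻⁶ mol/mL. Aliquots of 5, 10 or 20 μL were applied to 6-mm filter disks and dried under a light nitrogen stream. The disks were laid on an agar overlay inoculated with the test organism and incubated at 37 °C for 24 h. Inhibition-zone diameters were then measured.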

The test system of assay [2] is Staphylococcus aureus. The assay can be described thus: In vitro antibiotic activity against Staphylococcus aureus ATCC 6358P at 1.8E-8 mol dose; +/- symbol indicates slightly positive result. The procedure, abridged:
as §1

In assay [3] the test system is Candida albicans. In words: In vitro antibiotic activity against Candida albicans at 1.8E-8 mol dose; - symbol indicates negative result. The procedure, abridged:
as §1

Assay [4] concerns Candida albicans. In words: In vitro antibiotic activity against Candida albicans at 7.2E-8 mol dose; - symbol indicates negative result. The gist of the method:
as §1

Assay [5] has as its system Bacillus subtilis. In words: In vitro antibiotic activity against Bacillus subtilis ATCC 6633 at 1.8E-8 mol dose; - symbol indicates negative result. The procedure, abridged:
as §1

In assay [6] the test system is Escherichia coli. In words: In vitro antibiotic activity against Escherichia coli ATCC 10536 at 7.2E-8 mol dose; ++ symbol indicates slight constraint, transient positive result. The procedure, abridged:
as §1

The test system of assay [7] is Candida albicans. The assay can be described thus: In vitro antibiotic activity against Candida albicans at 3.6E-8 mol dose; - symbol indicates negative result. The gist of the method:
as §1

For assay [8], the system named is Staphylococcus aureus. In words: In vitro antibiotic activity against Staphylococcus aureus ATCC 6358P at 3.6E-8 mol dose; +/- symbol indicates slightly positive result. The gist of the method: as §1

Take `CCN(CC)CCCNc1nc(C)cc2nc3ccccc3c(O)c12`: the Antibiotic activity result was “+/-” in assay [1]; “+/-” in assay [2]; “Negative result” in assay [3]; “Negative result” in assay [4]; “Negative result” in assay [5]; “slight constraint, transient positive result” in assay [6]. Moreover, the Antibiotic activity result in assay [7] is “Negative result”; in assay [8], “+/-”.
